High-throughput results from PubChem BioAssay.
This is a sample that favours compounds with a hit; in the whole collection about 2% have one here.
FLuc inh counter: Photinus pyralis luciferase inhibition counter-screen. P08659. ATPLite firefly luciferase biochemical luminescence, 10 min. inhibition, % at 10 µM. 200,000 tested, 1.5% active. AID 1006;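 active means inhibition above about 50% when tested at 10 µM, limit read from the data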
Target sequence (P08659 whole entry, looked up): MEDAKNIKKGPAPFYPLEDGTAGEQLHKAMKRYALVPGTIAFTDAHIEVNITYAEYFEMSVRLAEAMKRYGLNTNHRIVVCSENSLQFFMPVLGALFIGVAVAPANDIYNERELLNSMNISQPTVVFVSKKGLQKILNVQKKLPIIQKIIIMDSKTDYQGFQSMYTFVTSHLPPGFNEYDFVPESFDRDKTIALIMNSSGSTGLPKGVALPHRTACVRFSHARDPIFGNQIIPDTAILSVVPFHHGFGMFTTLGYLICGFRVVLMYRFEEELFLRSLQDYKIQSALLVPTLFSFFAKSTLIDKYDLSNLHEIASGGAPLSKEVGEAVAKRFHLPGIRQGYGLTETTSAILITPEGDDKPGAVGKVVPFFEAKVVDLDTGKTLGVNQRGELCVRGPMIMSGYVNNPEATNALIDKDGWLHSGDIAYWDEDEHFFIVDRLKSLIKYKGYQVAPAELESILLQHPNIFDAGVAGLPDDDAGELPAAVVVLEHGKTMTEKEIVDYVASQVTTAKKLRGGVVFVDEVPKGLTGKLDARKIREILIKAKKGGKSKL
PPC-1+TRAIL kill: compounds killing PPC-1 cancer cells with TRAIL present (potentiator screen, no TRAIL-free arm) | cell killing (% activity), % at 4 µM or 5 µM | AID 1443 | PPC-1 cells + TRAIL, ATPLite viability luminescence | 220,000 tested, 0.41% active;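 active means cell killing above 50% in the first pass at 4 µM, then a duplicate retest at 5 µM averaging 50% or more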;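 further: plate controls were cells with TRAIL plus DMSO for no effect and medium-only wells lacking cells for full effect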
C8 TRAIL sens: caspase-8 TRAIL sensitization; NB7+C8 cells + TRAIL, ATPlite viability luminescence; inhibition (viability loss, TRAIL sensitization), % at 10 µM; 360,000 tested, 1% active; AID 624354;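 active means compounds causing at least 50% loss of cell viability in the single-dose screen, relative to plate controls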
HSP90 inh: inhibitors of HSP90 luciferase refolding in rabbit reticulocyte lysate; luciferase refolding luminescence, 3 h; inhibition, % at 5.6 µM; 290,000 tested, 0.91% active; AID 1789;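 active means inhibition above the screen-wide mean plus 3 SD, computed separately per campaign, cut at about 16% in these data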;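 further: 0% = DMSO wells and 100% = 60 µM geldanamycin wells; inhibitors lower the luminescence because luciferase stays unfolded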
FLuc stim CS: affects firefly luciferase, flagging false hits in luciferase stimulation screens; P08659; ATPlite luciferase biochemical, luminescence, 10 min; 0 = ATP-free wells, 1 = DMSO control; activation factor at 10 µM; 200,000 tested, under 10 active; AID 1027;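 active means luciferase activation factor, scaled between plate controls, of at least 2 with compound at 10 µM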
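Assay system: Luciferase/luciferin detection reagent, cell-free biochemical luciferase assay / Also added: ATP substrate / Schedule: 10 min at ambient temperature / Measured by: luminescence measurement of luciferase light output / Benchmarks: low control with PBS replacing ATP, high control enzyme plus ATP without compound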
PPC1 cytotox: PPC-1 cell cytotoxicity | shares compounds with PPC-1+TRAIL kill | PPC-1 viability, ATPlite luminescence, overnight | cytotoxicity, % at 5 µM | 1,200 tested, 50% active | AID 1447;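 active means reconfirmed compounds whose average cytotoxicity reaches 50% or more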;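 further: 0% = DMSO-treated cells and 100% = wells holding medium but no cells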
* = called active by the depositor; x = not tested or not shown.

SMILES	FLuc inh counter	PPC-1+TRAIL kill	C8 TRAIL sens	HSP90 inh	FLuc stim CS	PPC1 cytotox
CCCCCc1ccc(OCCCC[n+]2ccc(C)cc2)c(CCCCC)c1	1	27	46	5	1	9
COc1ccccc1NC(=O)CSc1nnc(-c2ccc(C)cc2)o1	-1	43	48	-1	1	53*
Cc1cc(NC(=O)CSC2=Nc3ccccc3C3=NC(Cc4ccccc4)C(=O)N23)n[nH]1 (centres undefined)	-3	-6	-5	-2	1	-2
Fc1ccccc1NC(=S)Nc1cccc2cnccc12	-6	-16	3	4	1.1	-27
Cc1cccc(C(C)C)c1NC(=O)CN1C(=O)NC2(CCc3ccccc32)C1=O (centres undefined)	x	x	7	x	x	x
COC(=O)CCCC(=O)N1CCC(CCC(=O)NC2CC2)CC1	x	x	-21	-2	x	x
Cc1cccc(NC(=O)C(C)OC(=O)CNC(=O)C2CCCCC2)c1 (centres undefined)	x	x	-16	x	x	x
Cc1ccc(NN2C(=O)C=C(c3ccc(Cl)cc3)C2=O)cc1	0	3	5	-2	1	2
Nc1nn(-c2ccccc2)c(N)c1N=Nc1cccc(F)c1	x	11	11	4	x	x
Cc1cc(=O)[nH]c(N=N/C(=N/Nc2ccc(O)cc2)c2ccccc2)n1	34	12	0	1	0.7	2
COc1ccc2nc(N=Nc3ccc(N(C)C)cc3)sc2c1	95*	90*	94*	26*	0.1	90*
O=C(c1cc(C2CCCCN2C(=O)OCCF)on1)N1CCOCC1 (centres undefined)	x	x	-6	x	x	x
O=C1c2ccccc2[C@@H]2Cc3csc[n+]3[C@H]12	x	x	-1	x	x	x
COc1cccc2nc3cc(C)c(C)cc3nc12	x	70*	68*	14	x	68*
CCCCN(C)CCNC(=O)CN1C(=O)CSc2ccc(S(=O)(=O)N3CCOCC3)cc21	x	x	-13	-5	x	x
COc1cc(/C=C(/C(=O)c2cccs2)c2nc3ccccc3[nH]2)cc(OC)c1O	77*	22	37	4	0.2	34
CN1C(C)(C)CC(O)(C(=O)O)CC1(C)C	x	x	-5	x	x	x
CC1(C(=O)NCc2cccc3ccccc23)CCN1Cc1cc2ccccc2o1 (centres undefined)	x	x	26	x	x	x
O=C(O)C1CCCCC1C(=O)NCCc1ccccc1 (centres undefined)	-7	8	-5	1	1.1	6
COCCCn1c(SCC(=O)OC2CCCCC2)nnc1-c1ccco1	33	18	-17	-3	0.7	x
O=C(Nc1nnc(SCC(=O)N2CCOCC2)s1)c1ccccc1Cl	85*	58*	69*	2	0.2	56*
CN(C)S(=O)(=O)c1ccc(C(=O)NCCOc2ccccc2)cc1	-8	-15	-11	3	1.1	-2
Cc1ccc(Nc2nc(N)nc(CCl)n2)c(C)c1	x	92*	96*	0	x	92*
COc1cccc(-c2nnc(N)o2)c1	x	-2	9	-4	x	x
CCOc1ccc(C(=O)Nc2ccccc2C(=O)O)cc1	93*	62*	75*	7	0.1	62*
SMILES	FLuc inh counter	PPC-1+TRAIL kill	C8 TRAIL sens	HSP90 inh	FLuc stim CS	PPC1 cytotox
CCCNC(=O)c1cc(C2CCCCN2C(=O)CCCc2ccccc2)on1 (centres undefined)	x	x	-13	x	x	x
CCc1ccc(Nc2nnc(SCC(=O)N(C)C3CCS(=O)(=O)C3)s2)cc1 (centres undefined)	x	70*	71*	0	x	68*
O=C(Nc1nccs1)c1ccc(-c2ccc(Cl)cc2)o1	85*	60*	81*	-1	0.1	61*
O=C(COC(=O)c1ccccc1)NC1CCCCCC1	x	x	4	x	x	x
COc1ccc(OCC(=O)NC(=S)NNC(=O)COc2ccc(Br)cc2Cl)cc1	14	6	-8	-1	0.9	x
Cc1c(Nc2nc(-c3cccc([N+](=O)[O-])c3)cs2)c(=O)n(-c2ccccc2)n1C	2	-20	-3	0	1	x
CSc1ccc(/C=C/C(=O)c2ccc(NC(=O)C(C)C)cc2)cc1	1	16	-21	2	1	x
CC(=O)NCCNc1nc(NCC2CC2)nc2cc(-c3ccccc3)sc12	x	x	8	x	x	x
Cc1cc2nc(-c3ccc(SCC(=O)N4CCN(C(=O)c5ccco5)CC4)nc3)[nH]c2cc1C	81*	65*	74*	-3	0.2	63*
COc1ccc(-c2cc3nc(C)n(N)c(=O)c3s2)cc1	x	89*	86*	85*	x	90*
Cc1ccc(CN2CCN(C/C(Cl)=C/c3ccccc3)CC2CCO)o1 (centres undefined)	-6	0	2	-1	1.1	x
CCCc1nc2cc(C)c(Br)c(C)n2c1Cc1ccsc1	x	x	16	x	x	x
O=C(Nc1ccc(-c2nc3cccnc3s2)cc1)C1CCCO1 (centres undefined)	91*	62*	-5	60*	0.1	64*
CCN(CC)C(=O)CN(c1ccc(F)c(Cl)c1)S(C)(=O)=O	-17	-1	-9	-1	1.2	12
CCCOc1ccc(C(=O)C(c2ccccc2)N2CCOCC2)cc1 (centres undefined)	-2	0	-11	-3	1	14
CC(C)c1ccc(Nc2nnc(SCC(=O)Nc3ncc(S(=O)(=O)c4ccc([N+](=O)[O-])cc4)s3)s2)cc1	73*	64*	76*	1	0.3	65*
COc1cccc(NC(=O)Nc2nccc(C)n2)c1	82*	56*	67*	2	0.2	62*
Cc1nn(-c2ccccc2)c(Cl)c1/C=N/NC(=O)c1cccnc1	27	18	16	-2	0.7	x
CCc1cc(SC#N)cc(CC)c1NC(=O)CCl	-2	-1	-4	1	1	x
C[C@H](CO)N1C[C@H](C)[C@H](CN(C)S(=O)(=O)c2cccc(F)c2)Oc2ncc(-c3cccc(C(=O)N(C)C)c3)cc2C1=O	x	x	-10	x	x	x
Cc1ccc(N/N=C/c2ccc3c(c2)OCCO3)cc1Cl	0	25	-10	6	1	x
CCC(=O)NNC(=O)Cc1c(C)n(C(=O)c2ccc(Cl)cc2)c2ccc(OC)cc12	x	x	-12	-1	x	x
C=CCONC(=O)c1cc(OCC(F)(F)F)ccc1OCC(F)(F)F	-8	15	13	-5	1.1	x
O=C(N/N=C/c1ccc([N+](=O)[O-])cc1)c1[nH]ncc1Br	60*	27	49	-1	0.4	26
COc1cc2ccccc2cc1C(=O)Nc1cccnc1	19	8	5	1	0.8	16
CC(=O)Nc1ccc(C2C(=O)c3ccccc3C2=O)cc1	x	53*	62*	-1	x	54*
Cc1ccc(CNC(=O)C2(C)Oc3ccccc3NC2=O)cc1 (centres undefined)	-5	1	2	4	1.1	4
CN1CCN(c2ccc(CNC(=O)c3cc4ccccc4o3)cc2)CC1	x	6	7	-1	x	x
COc1ccc(N/N=C/c2c(C(=O)O)ccc3ccccc23)cc1	x	43	-7	0	x	38
CC(C)C[C@H]1CN(CCCC[C@@H]2CNC(=O)C(=O)N2CC2CCCCC2)C(=O)C(=O)N1CCc1ccc(O)cc1	x	x	-8	x	x	x
